Results reported in ChEMBL document CHEMBL4177531, “Cytotoxic Naphthoquinone and Azaanthraquinone Derivatives from an Endophytic Fusarium solani” (J Nat Prod, 2017).

Tests used:
NCI-H1975 = test: Cytotoxicity against human NCI-H1975 cells assessed as reduction in cell viability incubated for 96 hrs by MTT assay; type: functional, cell-based; settings: NCI-H1975, 96 h
Method in brief: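 NSCLC NCI H1975 cells were maintained in RPMI 1640 with 10% v/v FBS and 1% penicillin–streptomycin at 37 °C, humidified 5% CO2. Cells were seeded at 5000–20 000 per well, given 24 h, then dosed in triplicate for 96 h with doxorubicin as positive control. Viability was measured by MTT at 570 nm, and IC50 was obtained from dose–response curves.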

MDA-MB-231 = test: Cytotoxicity against human MDA-MB-231 cells assessed as reduction in cell viability incubated for 96 hrs by MTT assay; type: functional, cell-based; settings: MDA-MB-231, 96 h
Method in brief: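 Triple-negative breast line MDA MB231 was grown as monolayer at 37 °C under humidified 5% CO2 and plated at 5000–20 000 cells/well depending on line. After 24 h, compound was added in triplicate, with doxorubicin as positive control. Cells were exposed continuously for 96 h, then MTT colorimetry read at 570 nm. IC50 came from dose–response fitting.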

HeLa = test: Cytotoxicity against human HeLa cells assessed as reduction in cell viability incubated for 96 hrs by MTT assay; type: functional, cell-based
Method in brief: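 HeLa monolayers kept in DMEM with 10% v/v FBS and 2 mM L-glutamine at 37 °C under humidified 5% CO2. Cells were seeded at 5000–20 000 per well and preincubated 24 h. Compound was added in triplicate, with doxorubicin as positive control. After 96 h continuous exposure, viability was read by MTT absorbance at 570 nm. IC50 came from dose–response analysis.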

MIA PaCa-2 = test: Cytotoxicity against human MIAPaCa2 cells assessed as reduction in cell viability incubated for 96 hrs by MTT assay; type: functional, cell-based; settings: MIA PaCa-2, 96 h
Method in brief: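 Pancreatic adenocarcinoma MIA PaCa2 cells were cultured in DMEM plus 2 mM L-glutamine and 10% FBS at 37 °C, 5% CO2. Cells were seeded at 5000–20 000 per well and rested 24 h, then dosed in triplicate for 96 h continuous exposure, with doxorubicin as positive control. Read-out was MTT absorbance at 570 nm; IC50 was derived by dose–response analysis.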

WI-38 = test: Cytotoxicity against human WI38 cells assessed as reduction in cell viability incubated for 96 hrs by MTT assay; type: cell-based; settings: WI-38, 96 h
Method in brief: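 WI 38 cells were grown in DMEM with 2 mM L-glutamine, 1× nonessential amino acids, 1% penicillin–streptomycin and 15% FBS at 37 °C, 5% CO2. Cells were plated at 5000–20 000 per well, then 24 h later dosed in triplicate and exposed continuously for 96 h. Read-out was MTT absorbance at 570 nm, with IC50 from dose–response analysis.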

SMILES	IC50 (NCI-H1975)	IC50 (MDA-MB-231)	IC50 (HeLa)	IC50 (MIA PaCa-2)	IC50 (WI-38)
COc1cc(O)cc2c1C(=O)c1cnc(C)cc1C2=O	610 nM	1510 nM	960 nM	980 nM	5.84 µM
COc1cc(O)c2c(c1)C(=O)C1=C(COC(C)(O)C1)C2=O (stereo not given)	27700 nM	30700 nM	10300 nM	20500 nM	54.3 µM
COc1c(O)cc(O)c2c1C(=O)c1cc(C)ncc1C2=O	340 nM	730 nM	710 nM	640 nM	6.42 µM
COc1cccc2c1C(=O)c1c(O)c3c(c(O)c1C2=O)C[C@@](O)(C(=O)CO)C[C@@H]3O[C@H]1C[C@H](N)[C@H](O)[C@H](C)O1 [DOXORUBICIN]	30 nM	70 nM	50 nM	40 nM	0.35 µM
